Reference: ChEMBL document CHEMBL4706572, “Benzyl and benzoyl benzoic acid inhibitors of bacterial RNA polymerase-sigma factor interaction” (Eur J Med Chem, 2020)
≈ marks a conversion by molar mass, not a printed value. Calls of active or inactive are those of the source. The rule behind the calls is not given here.

Experiments:
Clostridioides difficile [1] = assay: Antibacterial activity against Clostridium difficile ribotype 027 assessed as reduction in bacterial toxin B production at sub-inhibitory concentration incubated for 48 hrs under anaerobic condition by ELISA; type: functional, organism-based
Outline: (§1)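 Incubated anaerobically at 37 °C for 48 h. Supernatants cleared at 10,000 × g for 2 min. TcdA and TcdB quantified by commercial ELISA, normalized to drug-free control. Duplicate, with technical and biological repeats.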

Clostridioides difficile [2] = assay: Antibacterial activity against Clostridium difficile ribotype 027 assessed as reduction in bacterial toxin A production at sub-inhibitory concentration incubated for 48 hrs under anaerobic condition by ELISA; type: functional, organism-based; outline: as §1
[3] = test system: Staphylococcus epidermidis; assay: Antibacterial activity against Staphylococcus epidermidis ATCC 12228 after 20 hrs by CLSI based-broth microdilution method; type: functional
Outline: (§2)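 Broth microdilution in cation-adjusted Mueller-Hinton broth. Two-fold serial dilutions from 256 μg/mL down to 0.5 μg/mL. Inoculum approx. 5 × 10^5 CFU/mL. Incubated 20 h at 37 °C. MIC taken as the lowest concentration with no observable growth.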

Bacillus subtilis [4] = assay: Inhibition of GFP-fused RNAP subunit beta' interaction with sigma factor A in Bacillus subtilis BS1048 assessed as nucleoid delocalization at half MIC incubated for 15 mins by confocal microscopy
Outline: (§3)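 B. subtilis BS1048 (RpoC-GFP) grown from a single colony in LB at 37 °C to OD600 ~0.6. […] Cells mounted on 1.2% agarose under a coverslip and imaged by confocal microscopy with a 63×/1.3 oil objective for RNAP-GFP localization relative to the nucleoid.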

Streptococcus agalactiae = assay: Antibacterial activity against Streptococcus agalactiae ATCC 12386 after 20 hrs by CLSI based-broth microdilution method; type: functional
Outline: (§4)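 Streptococci tested in Brain Heart Infusion broth. Two-fold dilutions from 256 to 0.5 μg/mL, inoculum approx. 5 × 10^5 CFU/mL. Incubated 20 h at 37 °C. MIC is the lowest concentration without visible growth.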

Bacillus subtilis [5] = assay: Inhibition of GFP-fused RNAP subunit beta' interaction with sigma factor A in Bacillus subtilis BS1048 assessed as alteration in transcriptional complex localization by measuring diffusion of fluorescent signal into cytosol at 1 to 2 times MIC incubated for 15 mins by confocal microscopy; type: subcellular; outline: as §3
Staphylococcus aureus [6] = assay: Antibacterial activity against Staphylococcus aureus ATCC 29213 after 20 hrs by CLSI based-broth microdilution method; type: functional; outline: as §2
Clostridioides difficile [7] = assay: Antibacterial activity against Clostridium difficile ribotype 002 assessed as reduction in bacterial toxin A production at sub-inhibitory concentration incubated for 48 hrs under anaerobic condition by ELISA; type: functional, organism-based; outline: as §1
Streptococcus pyogenes = assay: Antibacterial activity against Streptococcus pyogenes ATCC 19615 after 20 hrs by CLSI based-broth microdilution method; type: functional; outline: as §4
Staphylococcus aureus [8] = assay: Antibacterial activity against Staphylococcus aureus ATCC 25923 after 20 hrs by CLSI based-broth microdilution method; type: functional; outline: as §2
Clostridioides difficile [9] = assay: Antibacterial activity against Clostridium difficile ATCC 9689 assessed as reduction in bacterial toxin A production at sub-inhibitory concentration incubated for 48 hrs under anaerobic condition by ELISA; type: functional, organism-based; settings: ATCC 9689 = DSM 1296; outline: as §1
Staphylococcus aureus [10] = assay: Inhibition of RNAP/sigma factor interaction in Staphylococcus aureus ATCC 29213 assessed as reduction in total RNA level by fluorimetric method
Outline: (§5)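 S. aureus ATCC 29213 master culture started at OD600 0.1 at 37 °C with shaking at 175 rpm. At OD600 0.2 it was split and given compound or control at ¼ and ⅛ MIC, plus a drug-free culture. Cells harvested when the control reached OD600 0.6, with volumes normalized to OD600 0.6 equivalent. DNA and RNA measured by Qubit fluorometry, protein by BCA; triplicate.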

[11] = Antibacterial activity against Staphylococcus saprophyticus ATCC 15305 after 20 hrs by CLSI based-broth microdilution method; type: functional, Staphylococcus saprophyticus subsp. saprophyticus; outline: as §2
Clostridioides difficile [12] = assay: Antibacterial activity against Clostridium difficile ATCC 9689 assessed as reduction in bacterial toxin B production at sub-inhibitory concentration incubated for 48 hrs under anaerobic condition by ELISA; type: functional, organism-based; settings: ATCC 9689 = DSM 1296; outline: as §1
Staphylococcus aureus [13] = assay: Inhibition of RNAP/sigma factor interaction in Staphylococcus aureus ATCC 29213 assessed as total DNA level at 1/4 to 1/8 times MIC by fluorimetric method; outline: as §5
Streptococcus pneumoniae = assay: Antibacterial activity against Streptococcus pneumoniae ATCC 49619 after 20 hrs by CLSI based-broth microdilution method; type: functional; outline: as §4
Clostridioides difficile [14] = assay: Antibacterial activity against Clostridium difficile ribotype 002 assessed as reduction in bacterial toxin B production at sub-inhibitory concentration incubated for 48 hrs under anaerobic condition by ELISA; type: functional, organism-based; outline: as §1
Enterococcus faecalis = assay: Antibacterial activity against Enterococcus faecalis ATCC 19433 after 20 hrs by CLSI based-broth microdilution method; type: functional
Outline: (§6)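 Broth microdilution MIC. Two-fold serial dilutions from 256 μg/mL down to 0.5 μg/mL. Inoculum approx. 5 × 10^5 CFU/mL. Read after 20 h at 37 °C. MIC is the lowest concentration with no observable growth.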

Bacillus subtilis [15] = assay: Antibacterial activity against Bacillus subtilis BS1048 after 20 hrs by CLSI based broth microdilution method; type: functional; outline: as §6
Staphylococcus aureus [16] = assay: Inhibition of RNAP/sigma factor interaction in Staphylococcus aureus ATCC 29213 assessed as reduction in total protein level at 1/4 to 1/8 times MIC by fluorimetric method
Clostridioides difficile [17] = assay: Antibacterial activity against Clostridium difficile ATCC 9689 after measured 48 hrs under anaerobic condition by CLSI based-broth microdilution method; type: functional; settings: ATCC 9689 = DSM 1296
Outline: (§7)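 Compounds dissolved in DMSO. Media pre-reduced 3 h in an anaerobic chamber. Colonies from overnight anaerobic GAM agar grown to early log phase in BHI plus 0.5% w/v yeast extract and 0.05% L-cysteine. Adjusted to 0.5 McFarland, diluted 100 μL into 15 mL. Mixed 1:1 with serially diluted agents. Incubated anaerobically at 37 °C, growth read at 48 h, triplicate.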

Clostridioides difficile [18] = assay: Antibacterial activity against Clostridium difficile ribotype 002 measured after 48 hrs under anaerobic condition by CLSI based-broth microdilution method; type: functional; outline: as §7
Clostridioides difficile [19] = assay: Antibacterial activity against Clostridium difficile ribotype 027 measured after 48 hrs under anaerobic condition by CLSI based-broth microdilution method; type: functional; outline: as §7
Staphylococcus aureus [20] = assay: Inhibition of RNA polymerase in Staphylococcus aureus ATCC 29213 assessed as reduction in total protein level at 1/4 to 1/8 times MIC by fluorimetric method
Staphylococcus aureus [21] = assay: Inhibition of RNA polymerase in Staphylococcus aureus ATCC 29213 assessed as reduction in total RNA level at 1/4 to 1/8 times MIC by fluorimetric method; outline: as §5
Staphylococcus aureus [22] = assay: Inhibition of RNA polymerase in Staphylococcus aureus ATCC 29213 assessed as total DNA level at 1/4 to 1/8 times MIC by fluorimetric method; outline: as §5

Structure (SMILES)	MIC (Staphylococcus aureus [6]) [µg/mL]	MIC (Staphylococcus aureus [8]) [µg/mL]	MIC (Streptococcus pneumoniae) [µg/mL]	also measured
O=C(O)c1ccc(C(F)(F)F)cc1C(=O)c1ccc(Sc2ccc(Cl)c(Cl)c2)c([N+](=O)[O-])c1	4 (≈ 7.75 µM)	4 (≈ 7.75 µM)	2 (≈ 3.87 µM)	Activity (Clostridioides difficile [1]): Dose-dependent effect; Activity (Clostridioides difficile [2]): Dose-dependent effect; MIC [3]: 0.5 µg/mL (≈ 0.968 µM); inhibition (Bacillus subtilis [4]): Active; MIC (Streptococcus agalactiae): 4 µg/mL (≈ 7.75 µM); inhibition (Bacillus subtilis [5]): Active; Activity (Clostridioides difficile [7]): Dose-dependent effect; MIC (Streptococcus pyogenes): 4 µg/mL (≈ 7.75 µM); Activity (Clostridioides difficile [9]): Dose-dependent effect; inhibition (Staphylococcus aureus [10]): Dose-dependent effect; MIC [11]: 1 µg/mL (≈ 1.94 µM); Activity (Clostridioides difficile [12]): Dose-dependent effect; inhibition (Staphylococcus aureus [13]): inactive; Activity (Clostridioides difficile [14]): Dose-dependent effect; MIC (Enterococcus faecalis): 8 µg/mL (≈ 15.5 µM); MIC (Bacillus subtilis [15]): 2 µg/mL (≈ 3.87 µM); inhibition (Staphylococcus aureus [16]): Active
O=C(O)c1cccc(Cc2ccc(Sc3ccc(Cl)c(Cl)c3)c([N+](=O)[O-])c2)c1	> 256	> 256	> 256	–
Nc1ccccc1Sc1ccc(C(=O)c2ccccc2C(=O)O)cc1[N+](=O)[O-]	–	–	256 (≈ 649 µM)	–
Cc1ccc(C(=O)O)c(Cc2ccc(Sc3ccc(Cl)c(Cl)c3)c([N+](=O)[O-])c2)c1	4 (≈ 8.92 µM)	4 (≈ 8.92 µM)	4 (≈ 8.92 µM)	–
O=C(O)c1ccc(F)cc1Cc1ccc(Sc2ccc(Cl)c(Cl)c2)c([N+](=O)[O-])c1	8 (≈ 17.7 µM)	8 (≈ 17.7 µM)	4 (≈ 8.84 µM)	–
COc1ccc(C(=O)O)c(Cc2ccc(Sc3ccc(Cl)c(Cl)c3)c([N+](=O)[O-])c2)c1	8 (≈ 17.2 µM)	16 (≈ 34.5 µM)	8 (≈ 17.2 µM)	–
COc1ccccc1Cc1ccc(Sc2ccc(Cl)c(Cl)c2)c([N+](=O)[O-])c1	> 256	> 256	> 256	–
O=C(O)c1ccc(C(F)(F)F)cc1Cc1ccc(Sc2ccc(Cl)c(Cl)c2)c([N+](=O)[O-])c1	–	–	1 (≈ 1.99 µM)	–
CCc1c(Cl)c(O)c(Cl)c(O)c1C(=O)O[C@H]1[C@H](O)[C@H](OC)[C@H](OC/C2=C\C=C\C[C@H](O)/C(C)=C/[C@H](CC)[C@@H](O[C@@H]3OC(C)(C)[C@@H](OC(=O)C(C)C)[C@H](O)[C@@H]3O)/C(C)=C/C(C)=C/C[C@@H]([C@@H](C)O)OC2=O)O[C@@H]1C	–	–	–	Activity (Clostridioides difficile [1]): Dose-dependent effect; Activity (Clostridioides difficile [2]): Dose-dependent effect; Activity (Clostridioides difficile [7]): Dose-dependent effect; Activity (Clostridioides difficile [9]): Dose-dependent effect; Activity (Clostridioides difficile [12]): Dose-dependent effect; Activity (Clostridioides difficile [14]): Dose-dependent effect
COc1ccc(C(=O)O)c(C(=O)c2ccc(Sc3ccc(Cl)c(Cl)c3)c([N+](=O)[O-])c2)c1	8 (≈ 16.7 µM)	16 (≈ 33.5 µM)	8 (≈ 16.7 µM)	–
O=C(O)c1cc(Cl)ccc1C(=O)c1ccc(Sc2ccc(Cl)c(Cl)c2)c([N+](=O)[O-])c1	4 (≈ 8.29 µM)	8 (≈ 16.6 µM)	8 (≈ 16.6 µM)	–
O=C(O)c1ccc(F)cc1C(=O)c1ccc(Sc2ccc(Cl)c(Cl)c2)c([N+](=O)[O-])c1	8 (≈ 17.2 µM)	16 (≈ 34.3 µM)	8 (≈ 17.2 µM)	–
COc1ccccc1C(=O)c1ccc(Sc2ccc(Cl)c(Cl)c2)c([N+](=O)[O-])c1	> 256	> 256	> 256	–
O=C(O)c1cc(C(F)(F)F)ccc1C(=O)c1ccc(Sc2ccc(Cl)c(Cl)c2)c([N+](=O)[O-])c1	8 (≈ 15.5 µM)	16 (≈ 31 µM)	4 (≈ 7.75 µM)	–
O=C(O)c1cc(Cl)ccc1Cc1ccc(Sc2ccc(Cl)c(Cl)c2)c([N+](=O)[O-])c1	8 (≈ 17.1 µM)	8 (≈ 17.1 µM)	4 (≈ 8.53 µM)	–
O=C(O)c1cc(C(F)(F)F)ccc1Cc1ccc(Sc2ccc(Cl)c(Cl)c2)c([N+](=O)[O-])c1	8 (≈ 15.9 µM)	–	2 (≈ 3.98 µM)	–
CN[C@H](CC(C)C)C(=O)N[C@H]1C(=O)N[C@@H](CC(N)=O)C(=O)N[C@H]2C(=O)N[C@H]3C(=O)N[C@H](C(=O)N[C@H](C(=O)O)c4cc(O)cc(O)c4-c4cc3ccc4O)[C@H](O)c3ccc(c(Cl)c3)Oc3cc2cc(c3O[C@@H]2O[C@H](CO)[C@@H](O)[C@H](O)[C@H]2O[C@H]2C[C@](C)(N)[C@H](O)[C@H](C)O2)Oc2ccc(cc2Cl)[C@H]1O [VANCOMYCIN]	–	–	–	Activity (Clostridioides difficile [1]): inactive; Activity (Clostridioides difficile [2]): inactive; MIC [3]: 0.5 µg/mL (≈ 0.345 µM); MIC (Streptococcus agalactiae): 2 µg/mL (≈ 1.38 µM); Activity (Clostridioides difficile [7]): inactive; MIC (Streptococcus pyogenes): 1 µg/mL (≈ 0.69 µM); MIC (Clostridioides difficile [17]): 4 µg/mL (≈ 2.76 µM); Activity (Clostridioides difficile [9]): inactive; MIC [11]: 0.25 µg/mL (≈ 0.173 µM); Activity (Clostridioides difficile [12]): inactive; MIC (Clostridioides difficile [18]): 2 µg/mL (≈ 1.38 µM); Activity (Clostridioides difficile [14]): inactive; MIC (Enterococcus faecalis): 1 µg/mL (≈ 0.69 µM); MIC (Clostridioides difficile [19]): 2 µg/mL (≈ 1.38 µM)
O=C(O)c1ccc(Cl)cc1C(=O)c1ccc(Sc2ccc(Cl)c(Cl)c2)c([N+](=O)[O-])c1	8 (≈ 16.6 µM)	8 (≈ 16.6 µM)	8 (≈ 16.6 µM)	–
O=C(O)c1ccccc1Cc1ccc(Sc2ccc(Cl)c(Cl)c2)c([N+](=O)[O-])c1	16 (≈ 36.8 µM)	16 (≈ 36.8 µM)	16 (≈ 36.8 µM)	–
CO[C@H]1/C=C/O[C@@]2(C)Oc3c(C)c(O)c4c(O)c(c(/C=N/N5CCN(C)CC5)c(O)c4c3C2=O)NC(=O)/C(C)=C\C=C\[C@H](C)[C@H](O)[C@@H](C)[C@@H](O)[C@@H](C)[C@H](OC(C)=O)[C@@H]1C	–	–	–	inhibition (Staphylococcus aureus [20]): inactive; inhibition (Staphylococcus aureus [21]): Active; inhibition (Staphylococcus aureus [22]): inactive
O=C(O)c1ccc(Cl)cc1Cc1ccc(Sc2ccc(Cl)c(Cl)c2)c([N+](=O)[O-])c1	8 (≈ 17.1 µM)	8 (≈ 17.1 µM)	2 (≈ 4.27 µM)	–
O=C(O)c1cccc(C(=O)c2ccc(Sc3ccc(Cl)c(Cl)c3)c([N+](=O)[O-])c2)c1	32 (≈ 71.4 µM)	> 256	> 256	–
O=C(O)c1ccccc1C(=O)c1ccc(Sc2ccc(Cl)c(Cl)c2)c([N+](=O)[O-])c1	16 (≈ 35.7 µM)	16 (≈ 35.7 µM)	8 (≈ 17.8 µM)	–
